From ChEMBL document CHEMBL3286203, “Reactive oxygen species (ROS) inducible DNA cross-linking agents and their effect on cancer cells and normal lymphocytes” (J Med Chem, 2014)
The source made the active and inactive calls. The calls are words filed in the database; no cut-off is given here.

Assays:
[1] = test system: NCI-H322M; assay: Cytotoxicity against human NCI-H322M cells assessed as growth inhibition at 10 uM after 48 hrs by SRB assay; format: functional, cell-based
Summary of the method: (§1)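 Single-dose screen run by the NCI Developmental Therapeutics Program (NCI-60). Cells were grown in RPMI 1640 with 5% fetal bovine serum and 2 mM L-glutamine. They were plated at 5000–40 000 cells/well, depending on doubling time. Each line was run in two plates and exposed to 10 μM drug for 48 h at 37 °C, 5% CO2, 100% humidity. Read-out was growth percent.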

[2] = test system: SK-MEL-5; assay: Cytotoxicity against human SK-MEL-5 cells assessed as growth inhibition at 10 uM after 48 hrs by SRB assay; format: functional, cell-based; summary of the method: as §1
[3] = test system: HOP-62; assay: Cytotoxicity against human HOP62 cells assessed as growth inhibition at 10 uM after 48 hrs by SRB assay; format: functional, cell-based
Summary of the method: (§2)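 NCI DTP 60-cell-line screen run at the NCI. Cells were grown in RPMI 1640 with 5% FBS and 2 mM L-glutamine. They were seeded at 5000–40 000 cells/well depending on doubling time and grown in two plates per line. Each was exposed to a single 10 μM dose for 48 h at 37 °C, 5% CO2, 95% air, 100% humidity. Read-out was percent growth.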

[4] = Induction of [32P]-labeled 49-mer oligonucleotide duplex DNA 12 with GNC sequence at terminus (unknown origin) interstrand cross-linking at 1 mM after 16 hrs by PAGE
Summary of the method: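 32P-labelled 12a (1.0 μM) annealed with 1.5 equiv of 12b in 10 mM potassium phosphate pH 7 / 100 mM NaCl (65 °C for 3 min, then slow cooling). Duplex incubated with compound (final 1 μM–5 mM), with or without H2O2, in NaCl and potassium phosphate pH 8 at room temperature for 16 h. Quenched in formamide; 20% denaturing PAGE.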

[5] = test system: T47D; assay: Cytotoxicity against human T47D cells assessed as growth inhibition at 10 uM after 48 hrs by SRB assay; format: functional, cell-based
Summary of the method: (§3)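 NCI-60 DTP human tumour line screen. Cells grown in RPMI 1640 with 5% fetal bovine serum and 2 mM L-glutamine, plated at 5000–40 000 cells/well according to doubling time. Single dose of 10 μM for 48 h at 37 °C, 5% CO2, 95% air, 100% humidity, two plates per line. Read-out is growth percent.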

[6] = test system: 786-0; assay: Cytotoxicity against human 786-0 cells assessed as growth inhibition at 10 uM after 48 hrs by SRB assay; format: functional, cell-based; summary of the method: as §2
[7] = test system: MOLT-4; assay: Cytotoxicity against human MOLT4 cells assessed as growth inhibition at 10 uM after 48 hrs by SRB assay; format: functional, cell-based; summary of the method: as §1
[8] = test system: SNB-19; assay: Cytotoxicity against human SNB19 cells assessed as growth inhibition at 10 uM after 48 hrs by SRB assay; format: functional, cell-based; summary of the method: as §3
[9] = test system: SF-295; assay: Cytotoxicity against human SF295 cells assessed as growth inhibition at 10 uM after 48 hrs by SRB assay; format: functional, cell-based; summary of the method: as §1
[10] = test system: LOX IMVI; assay: Cytotoxicity against human LOXIMVI cells assessed as growth inhibition at 10 uM after 48 hrs by SRB assay; format: functional, cell-based; summary of the method: as §2
[11] = test system: RPMI-8226; assay: Cytotoxicity against human RPMI8226 cells assessed as growth inhibition at 10 uM after 48 hrs by SRB assay; format: functional, cell-based; summary of the method: as §1
[12] = test system: UACC-62; assay: Cytotoxicity against human UACC62 cells assessed as growth inhibition at 10 uM after 48 hrs by SRB assay; format: functional, cell-based; summary of the method: as §3
[13] = test system: UACC-257; assay: Cytotoxicity against human UACC257 cells assessed as growth inhibition at 10 uM after 48 hrs by SRB assay; format: functional, cell-based; summary of the method: as §3
[14] = test system: UO-31; assay: Cytotoxicity against human UO31 cells assessed as growth inhibition at 10 uM after 48 hrs by SRB assay; format: functional, cell-based; summary of the method: as §3
[15] = test system: MDA-MB-468; assay: Cytotoxicity against human MDA-MB-468 cells assessed as growth inhibition at 10 uM after 48 hrs by SRB assay; format: functional, cell-based; summary of the method: as §1
[16] = test system: HCT-15; assay: Cytotoxicity against human HCT15 cells assessed as growth inhibition at 10 uM after 48 hrs by SRB assay; format: functional, cell-based; summary of the method: as §2
[17] = test system: SNB-75; assay: Cytotoxicity against human SNB75 cells assessed as growth inhibition at 10 uM after 48 hrs by SRB assay; format: functional, cell-based; summary of the method: as §3
[18] = test system: SF-539; assay: Cytotoxicity against human SF539 cells assessed as growth inhibition at 10 uM after 48 hrs by SRB assay; format: functional, cell-based; summary of the method: as §1
[19] = test system: CAKI-1; assay: Cytotoxicity against human Caki1 cells assessed as growth inhibition at 10 uM after 48 hrs by SRB assay; format: functional, cell-based; summary of the method: as §2
[20] = test system: SK-MEL-28; assay: Cytotoxicity against human SK-MEL-28 cells assessed as growth inhibition at 10 uM after 48 hrs by SRB assay; format: functional, cell-based; summary of the method: as §1
[21] = test system: IGROV-1; assay: Cytotoxicity against human IGROV1 cells assessed as growth inhibition at 10 uM after 48 hrs by SRB assay; format: functional, cell-based; summary of the method: as §2
[22] = test system: EKVX; assay: Cytotoxicity against human EKVX cells assessed as growth inhibition at 10 uM after 48 hrs by SRB assay; format: functional, cell-based; summary of the method: as §2
[23] = test system: SK-OV-3; assay: Cytotoxicity against human SKOV3 cells assessed as growth inhibition at 10 uM after 48 hrs by SRB assay; format: functional, cell-based; summary of the method: as §1
[24] = test system: SK-MEL-2; assay: Cytotoxicity against human SK-MEL-2 cells assessed as growth inhibition at 10 uM after 48 hrs by SRB assay; format: functional, cell-based; summary of the method: as §1
[25] = test system: U-251; assay: Cytotoxicity against human U251 cells assessed as growth inhibition at 10 uM after 48 hrs by SRB assay; format: functional, cell-based; summary of the method: as §3
[26] = test system: M14; assay: Cytotoxicity against human M14 cells assessed as growth inhibition at 10 uM after 48 hrs by SRB assay; format: functional, cell-based; summary of the method: as §2
[27] = test system: HL-60(TB); assay: Cytotoxicity against human HL-60(TB) cells assessed as growth inhibition at 10 uM after 48 hrs by SRB assay; format: functional, cell-based; summary of the method: as §2
[28] = test system: SF-268; assay: Cytotoxicity against human SF268 cells assessed as growth inhibition at 10 uM after 48 hrs by SRB assay; format: functional, cell-based; summary of the method: as §1
[29] = test system: Malme-3M; assay: Cytotoxicity against human MALME-3M cells assessed as growth inhibition at 10 uM after 48 hrs by SRB assay; format: functional, cell-based; summary of the method: as §2
[30] = test system: RXF 393; assay: Cytotoxicity against human RXF393 cells assessed as growth inhibition at 10 uM after 48 hrs by SRB assay; format: functional, cell-based; summary of the method: as §1
[31] = test system: COLO 205; assay: Cytotoxicity against human COLO205 cells assessed as growth inhibition at 10 uM after 48 hrs by SRB assay; format: functional, cell-based; summary of the method: as §2
[32] = test system: A498; assay: Cytotoxicity against human A498 cells assessed as growth inhibition at 10 uM after 48 hrs by SRB assay; format: functional, cell-based; summary of the method: as §2
[33] = test system: OVCAR-4; assay: Cytotoxicity against human OVCAR4 cells assessed as growth inhibition at 10 uM after 48 hrs by SRB assay; format: functional, cell-based; summary of the method: as §1
[34] = test system: HOP-92; assay: Cytotoxicity against human HOP92 cells assessed as growth inhibition at 10 uM after 48 hrs by SRB assay; format: functional, cell-based; summary of the method: as §2
[35] = test system: BT-549; assay: Cytotoxicity against human BT549 cells assessed as growth inhibition at 10 uM after 48 hrs by SRB assay; format: functional, cell-based; summary of the method: as §2
[36] = test system: PC-3; assay: Cytotoxicity against human PC3 cells assessed as growth inhibition at 10 uM after 48 hrs by SRB assay; format: functional, cell-based; summary of the method: as §1
[37] = test system: MDA-MB-435; assay: Cytotoxicity against human MDA-MB-435 cells assessed as growth inhibition at 10 uM after 48 hrs by SRB assay; format: functional, cell-based; summary of the method: as §1

## CC1(C)OB(c2ccc(N(CCCl)CCBr)cc2)OC1(C)C
[1]
  growth inhibition (GI): Active
[2]
  growth inhibition (GI): Active
[3]
  growth inhibition (GI): Active
[4]
  Activity: inactive
[5]
  growth inhibition (GI): Active
[6]
  growth inhibition (GI): Active
[7]
  growth inhibition (GI): Active
[8]
  growth inhibition (GI): Active
[9]
  growth inhibition (GI): Active
[10]
  growth inhibition (GI): Active
[11]
  growth inhibition (GI): Active
[12]
  growth inhibition (GI): Active
[13]
  growth inhibition (GI): Active
[14]
  growth inhibition (GI): Active
[15]
  growth inhibition (GI): Active
[16]
  growth inhibition (GI): Active
[17]
  growth inhibition (GI): Active
[18]
  growth inhibition (GI): Active
[19]
  growth inhibition (GI): Active
[20]
  growth inhibition (GI): Active
[21]
  growth inhibition (GI): Active
[22]
  growth inhibition (GI): Active
[23]
  growth inhibition (GI): Active
[24]
  growth inhibition (GI): Active
[25]
  growth inhibition (GI): Active
[26]
  growth inhibition (GI): Active
[27]
  growth inhibition (GI): Active
[28]
  growth inhibition (GI): Active
[29]
  growth inhibition (GI): Active
[30]
  growth inhibition (GI): Active
[31]
  growth inhibition (GI): Active
[32]
  growth inhibition (GI): Active
[33]
  growth inhibition (GI): Active
[34]
  growth inhibition (GI): Active
[35]
  growth inhibition (GI): Active
[36]
  growth inhibition (GI): Active
[37]
  growth inhibition (GI): Active

## CC1(C)OB(c2ccc(N(CCCl)CCCl)cc2)OC1(C)C
[1]
  growth inhibition (GI): Active
[2]
  growth inhibition (GI): Active
[3]
  growth inhibition (GI): Active
[4]
  Activity: inactive
[5]
  growth inhibition (GI): Active
[6]
  growth inhibition (GI): Active
[7]
  growth inhibition (GI): Active
[8]
  growth inhibition (GI): Active
[9]
  growth inhibition (GI): Active
[10]
  growth inhibition (GI): Active
[11]
  growth inhibition (GI): Active
[12]
  growth inhibition (GI): Active
[13]
  growth inhibition (GI): Active
[14]
  growth inhibition (GI): Active
[15]
  growth inhibition (GI): Active
[16]
  growth inhibition (GI): Active
[17]
  growth inhibition (GI): Active
[18]
  growth inhibition (GI): Active
[19]
  growth inhibition (GI): Active
[20]
  growth inhibition (GI): Active
[21]
  growth inhibition (GI): Active
[22]
  growth inhibition (GI): Active
[23]
  growth inhibition (GI): Active
[24]
  growth inhibition (GI): Active
[25]
  growth inhibition (GI): Active
[26]
  growth inhibition (GI): Active
[27]
  growth inhibition (GI): Active
[28]
  growth inhibition (GI): Active
[29]
  growth inhibition (GI): Active
[30]
  growth inhibition (GI): Active
[31]
  growth inhibition (GI): Active
[32]
  growth inhibition (GI): Active
[33]
  growth inhibition (GI): Active
[34]
  growth inhibition (GI): Active
[35]
  growth inhibition (GI): Active
[36]
  growth inhibition (GI): Active
[37]
  growth inhibition (GI): Active
